5HT1a ag: agonists of human 5-HT1a serotonin receptor. P08908. CHO 5-HT1a Ga15 NFAT-bla reporter, FRET ratio; 0% basal, 100% maximal reference agonist. activation, % at 10 µM. actives 0.56% (n = 65,000). AID 567;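 active = activation above the screen-wide mean activation plus 3 SD, cut at about 19% in these data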;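 note: 0% = DMSO wells and 100% = 5-CT at EC100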
Target sequence (P08908 whole entry, looked up): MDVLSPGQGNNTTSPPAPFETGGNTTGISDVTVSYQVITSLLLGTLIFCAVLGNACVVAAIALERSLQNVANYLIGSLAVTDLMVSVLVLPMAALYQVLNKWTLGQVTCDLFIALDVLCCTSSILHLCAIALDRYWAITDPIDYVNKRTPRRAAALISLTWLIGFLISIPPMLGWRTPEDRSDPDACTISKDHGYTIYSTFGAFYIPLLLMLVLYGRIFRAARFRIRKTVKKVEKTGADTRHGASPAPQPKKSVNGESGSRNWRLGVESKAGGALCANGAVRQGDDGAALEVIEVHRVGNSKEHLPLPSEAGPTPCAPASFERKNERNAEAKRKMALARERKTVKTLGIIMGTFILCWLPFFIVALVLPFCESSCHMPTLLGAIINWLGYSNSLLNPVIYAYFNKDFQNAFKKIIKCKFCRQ
HEK293 NFkB inh: inhibitors of the PMA/ionomycin-induced NF-kB reporter in HEK293 cells; HEK-293 NF-kB luciferase reporter, luminescence; inhibition, % at 3 µM; actives 0.21% (n = 62,000);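 active = inhibition above the mean of all tested compounds plus 3 SD, cut at about 40% in these data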;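 note: 0% = stimulated DMSO wells and 100% = 10 µM reference inhibitor 5653914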
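System: NF-kB luciferase reporter HEK-293 cells | Replication: Single test | Control set: DMSO vs reference inhibitor | Evaluation: % inhibition | Schedule: 1 h pretreatment, 16 h stimulation, 37 °C | Probe or stimulus: PMA with ionomycin | Compound dosing: One dose, 3 µM | Detection: Luciferase luminescence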
HTR1E agonist: agonists of human 5-HT1E serotonin receptor; P28566; CHO 5-HT1E Ga15 NFAT-bla reporter, FRET; 0% DMSO wells, 100% control agonist wells; activation, % at 6 µM; actives 0.69% (n = 65,000); AID 574;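 active = activation above a set limit, the screen-wide mean activation plus 3 SD, cut at about 8.5% in these data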;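 note: 100% = positive control agonist at 1 µM giving full maximal response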
5-HT1A blocker: 5-HT1a (human) receptor antagonism; P08908; CHO 5-HT1a Ga15 NFAT-bla reporter, antagonist mode; inhibition, % at 10 µM; actives 0.68% (n = 62,000);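 active = inhibition above the mean of all tested compounds plus 3 SD, cut at about 43% in these data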;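 note: receptor stimulated by 5-CT agonist at 100 nM near EC80; beta-lactamase reporter measured by ratiometric fluorescence of a cleavable substrate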
HTR1E antagonist: 5-HT1E (human) receptor antagonism; actives 0.99% (n = 65,000); inhibition, % at 6 µM; CHO 5-HT1E Ga15 NFAT-bla reporter, FRET, antagonist;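 active = inhibition above a set limit, the mean inhibition across every tested compound plus 3 SD, cut at about 29% in these data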;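 note: signal is the 460 over 535 nm emission ratio of beta-lactamase substrate; 0% = agonist plus DMSO wells and 100% = wells without agonist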
Starred values were filed as active, the others as inactive; x = no result given. Most compounds without a hit are left out; they make up all but 2.6% or so of the library.

SMILES	5HT1a ag	HEK293 NFkB inh	HTR1E agonist	5-HT1A blocker	HTR1E antagonist
Cc1c(C)[n+](=O)c2c(n1[O-])CCCCC2	1	22	23*	-6	-8
CC(=O)Nc1ccc(S(=O)(=O)N2CCSC2c2ccccc2)cc1 (configuration not stated)	-1	7	0	-9	15
C=CCn1c(SCC(=O)Nc2nnc(CC)s2)nnc1-c1ccco1	-1	12	0	-3	-3
CCOC(=O)c1oc2ccccc2c1CSc1nnnn1-c1ccc(C)cc1	-5	17	0	32	-1
O=C(CN(c1ccc(F)cc1)S(=O)(=O)c1ccc2c(c1)OCCO2)N1CCOCC1	-1	4	1	-2	-2
CCCCc1c(C)nn(-c2nnc3c4ccccc4n(CC)c3n2)c1C	1	7	0	10	7
CCOC(=O)C1CCN(C(=O)COc2ccc(S(=O)(=O)NC(C)C)cc2Cl)CC1	48*	10	0	-7	1
CCC(=O)Nc1ccc(-c2nc(-c3ccccc3)n(CC(=O)N3CCCCC3)n2)cc1	-3	2	-1	2	-5
COc1ccc(Nc2nc(Nc3ccc(OC)cc3)nc(-n3[nH]c(=O)c(C)c3C)n2)cc1	34*	x	15*	x	-34
CCCc1ccc(Oc2c(-c3ccc(O)c(C)c3O)n[nH]c2C)cc1	-3	3	-1	56*	0
Cc1ccc(/C=c2\sc3nc(-c4ccccc4Br)nn3c2=O)o1	-1	-2	0	-9	-5
CCCCOc1ccc(-c2nnn(CC(=O)NCc3ccco3)n2)cc1	-3	-15	0	35	29*
CCN1CCn2c1nc(N1CCCCC1)nc2=O	1	-13	9.4*	7	-9
O=C1C2C3C=CC(CO)(O3)C2C(=O)N1c1ccccc1-c1ccccc1 (configuration not stated)	-7	10	0	104*	103*
O=C(Nc1nnc(C2CCCC2)s1)C1CCC1	-3	-7	1	3	8
O=C(CSc1n[nH]c(-c2ccccc2)n1)c1ccc(O)c(O)c1	-1	8	0	7	5
O=c1cc(CN2CCN(C/C=C/c3ccccc3)CC2)c2cc(O)ccc2o1	0	17	0	44*	16
CCCc1nc(N)c(C#N)c(-c2ccco2)c1CC	1	8	1	19	20
CCn1c(CCNC(=O)c2cccs2)nnc1SCC(=O)NC1CCCCC1	-1	-1	1	-10	-4
CC(C)Nc1nc(C#N)nc(NC(C)C)n1	1	12	0	-1	31*
CCOc1ccccc1N1CCN(Cc2cccc(OC)c2OC)CC1	-4	19	1	58*	13
O=C(O)CCC(=O)N1CCN(c2nc3ccccc3s2)CC1	-2	-2	15*	12	4
Cc1oc(-c2ccccc2F)nc1CSCC(=O)NCc1ccc2c(c1)OCO2	-2	18	-1	11	22
COC(=O)c1ccc(CSc2nc(C)nc3sc(C)c(C)c23)o1	-4	9	-1	50*	33*
Clc1ccc2[nH]c3c(NCC4CCCO4)ncnc3c2c1 (configuration not stated)	4	8	0	11	32*
SMILES	5HT1a ag	HEK293 NFkB inh	HTR1E agonist	5-HT1A blocker	HTR1E antagonist
O=C(Cn1ncc2c(=O)oc3ccccc3c21)Nc1nc2ccccc2s1	-2	7	0	-5	0
COc1ccc(CC(=O)Nc2cccc(-c3nnc(-c4cccc(C)c4)o3)c2)cc1OC	-1	0	2	92*	80*
O=C(NCc1ccco1)c1cc2ccc(O)cc2oc1=O	189*	12	38*	-237	-57
CC(=O)OCCNc1cc(N2CCN(C)CC2)c2noc3c2c1C(=O)c1ccccc1-3	0	-10	0	-14	5
CCOC(=O)Cc1c(C)c2ccc(N(CC)CC)cc2oc1=O	25*	1	7	-27	-2
COc1ccccc1CC(=O)N1CCN(c2cccc(C(F)(F)F)c2)CC1	2	12	0	2	4
O=C(NC12CC3CC(CC(C3)C1)C2)c1cncc(O)c1	-2	13	0	10	1
COc1cc(S(=O)(=O)N2CCN(c3ccccc3F)CC2)ccc1Cl	21*	4	0	-5	-1
c1ccc2[nH]c(CSc3ncnc4c3oc3ccccc34)nc2c1	0	22	0	21	38*
CC1CCCN(c2ncnc3c2cnn3-c2ccc(Cl)cc2)C1 (configuration not stated)	1	71*	0	-13	8
CCCCn1c(N2CCC(Cc3ccccc3)CC2)nc2c1c(=O)[nH]c(=O)n2C	3	15	2	-14	-4
CCOC(=O)C1CCCN(C(=O)c2cnn3c(C(F)F)cc(-c4ccc(C)cc4)nc23)C1 (configuration not stated)	1	9	3	47*	-8
COc1ccc(C2=C(O)C(C)N(c3ccccc3)C2=N)cc1OC (configuration not stated)	-2	10	0	-8	-6
COC(=O)Nc1ccc(C)c2nsnc12	0	10	1	-7	-1
Cn1nc(CC(=O)N2CCN(c3ccccc3)CC2)c2ccccc2c1=O	-3	-2	0	7	8
Cc1ccc(N=c2oc3cc(O)ccc3cc2C(N)=O)cc1	71*	14	22*	-168	-9
O=C(c1ccco1)N1CCN(CC(O)Cn2c3ccccc3c3ccccc32)CC1 (configuration not stated)	2	23	0	0	-10
CCCCCOc1ccc(N2C(=O)CC(N(O)c3ccccc3)C2=O)cc1 (configuration not stated)	-1	12	0	-1	5
CCn1c(SCCC#N)nnc1-c1ccncc1	-2	26	0	-7	-3
N#Cc1c(N)oc(-c2ccc3c(c2)OCO3)c1-c1ccc2c(c1)OCO2	-2	16	-1	6	0
O=C(O)Cn1c(SC2CCCCC2)nc2ccccc21	19*	12	0	-1	-16
COc1cc2c(cc1NC(=O)CN1C(=O)NC3(CCc4ccccc43)C1=O)oc1ccccc12 (configuration not stated)	-1	10	1	45*	-14
O=C(Nc1ccccc1NC(=O)c1c(F)c(F)c(F)c(F)c1F)c1c(F)c(F)c(F)c(F)c1F	2	14	1	27	30*
Cc1cc(Cl)ccc1OCCCC(=O)NC1CCN(C)CC1	-2	15	1	-11	-6
